Results reported in article PMC12123727 (BMC Cancer, 2025).
Read-outs that look alike come from different tables or passages of the source.

How the values were obtained:
[1] = system: Relapsed/Refractory Lymphoma; conditions: cited from earlier work
[2] = Phase 1 safety evaluation; type: in vivo, human; conditions: for Dose interruption: due to thrombocytopenia
Outline: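 3 + 3 escalation of oral test compound, 40, 60 or 80 mg BID 4 h apart, 7 days on and 7 off, after a single dose on D-3. Investigators graded AEs at every visit per CTCAE v5.0. DLT was assessed over cycle 1 and covered grade 4 cytopenias, febrile or bleeding grade ≥3 cytopenias, and grade ≥3 non-hematological toxicity. Safety set: ≥1 dose and ≥1 safety evaluation.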

[3] = PCYC-0403, r/r FL patients (n = 14)

CN(C)Cc1c(C(=O)NCCOc2ccc(C(=O)NO)cc2)oc2ccccc12 [abexinostat, Abexinostat]
ORR ([1]; PCYC-0403, mantle cell lymphoma, 3/11): 27.3%
median PFS ([1]; PCYC-0403, mantle cell lymphoma): 3.9 months
CR, patients [1, 3]: 1
PR, patients [1, 3]: 8
ORR ([1]; PCYC-0403, r/r FL patients, 9/14): 64.3%
DCR ([1]; PCYC-0403, r/r FL patients, 12/14): 85.7%
median PFS ([1]; PCYC-0403, r/r FL patients): 20.5 months
TEAE: Abnormal ST segment on electrocardiogram ([2]; 40 mg BID (n = 4), Any grade): 0 n (%)
TEAE: Abnormal T-wave on electrocardiogram ([2]; 40 mg BID (n = 4), Any grade): 0 n (%)
TEAE: Anemia ([2]; 40 mg BID (n = 4), Any grade): 1 (25.0) n (%)
TEAE: Any TEAEs ([2]; 40 mg BID (n = 4), Any grade): 4 (100) n (%)
TEAE: Diarrhea ([2]; 40 mg BID (n = 4), Any grade): 0 n (%)
TEAE: Elevated low-density lipoprotein ([2]; 40 mg BID (n = 4), Any grade): 1 (25.0) n (%)
TEAE: Elevated α-hydroxybutyrate dehydrogenase ([2]; 40 mg BID (n = 4), Any grade): 1 (25.0) n (%)
TEAE: Fatigue ([2]; 40 mg BID (n = 4), Any grade): 1 (25.0) n (%)
TEAE: Hypercholesterolemia ([2]; 40 mg BID (n = 4), Any grade): 1 (25.0) n (%)
TEAE: Hyperglycemia ([2]; 40 mg BID (n = 4), Any grade): 1 (25.0) n (%)
TEAE: Hypertriglyceridemia ([2]; 40 mg BID (n = 4), Any grade): 1 (25.0) n (%)
TEAE: Hyperuricemia ([2]; 40 mg BID (n = 4), Any grade): 1 (25.0) n (%)
TEAE: Hypoalbuminemia ([2]; 40 mg BID (n = 4), Any grade): 2 (50.0) n (%)
TEAE: Hypoproteinemia ([2]; 40 mg BID (n = 4), Any grade): 1 (25.0) n (%)
TEAE: Leukopenia ([2]; 40 mg BID (n = 4), Any grade): 0 n (%)
TEAE: Lymphopenia ([2]; 40 mg BID (n = 4), Any grade): 0 n (%)
TEAE: Nausea ([2]; 40 mg BID (n = 4), Any grade): 0 n (%)
TEAE: Neutropenia ([2]; 40 mg BID (n = 4), Any grade): 1 (25.0) n (%)
TEAE: Thrombocytopenia ([2]; 40 mg BID (n = 4), Any grade): 2 (50.0) n (%)
TEAE: Urinary white blood cell positivity ([2]; 40 mg BID (n = 4), Any grade): 1 (25.0) n (%)
TEAE: Any TEAEs ([2]; 40 mg BID (n = 4), ≥ Grade 3): 1 (25.0) n (%)
TEAE: Thrombocytopenia ([2]; 40 mg BID (n = 4), ≥ Grade 3): 1 (25.0) n (%)
Dose interruption ([2]; 40 mg BID group): one patient
TEAE: Abnormal ST segment on electrocardiogram ([2]; 60 mg BID (n = 3), Any grade): 1 (33.3) n (%)
TEAE: Abnormal T-wave on electrocardiogram ([2]; 60 mg BID (n = 3), Any grade): 1 (33.3) n (%)
TEAE: Anemia ([2]; 60 mg BID (n = 3), Any grade): 1 (33.3) n (%)
TEAE: Any TEAEs ([2]; 60 mg BID (n = 3), Any grade): 3 (100) n (%)
TEAE: Diarrhea ([2]; 60 mg BID (n = 3), Any grade): 1 (33.3) n (%)
TEAE: Elevated low-density lipoprotein ([2]; 60 mg BID (n = 3), Any grade): 2 (66.7) n (%)
TEAE: Elevated α-hydroxybutyrate dehydrogenase ([2]; 60 mg BID (n = 3), Any grade): 1 (33.3) n (%)
TEAE: Fatigue ([2]; 60 mg BID (n = 3), Any grade): 1 (33.3) n (%)
TEAE: Hypercholesterolemia ([2]; 60 mg BID (n = 3), Any grade): 1 (33.3) n (%)
TEAE: Hyperglycemia ([2]; 60 mg BID (n = 3), Any grade): 0 n (%)
TEAE: Hypertriglyceridemia ([2]; 60 mg BID (n = 3), Any grade): 2 (66.7) n (%)
TEAE: Hyperuricemia ([2]; 60 mg BID (n = 3), Any grade): 1 (33.3) n (%)
TEAE: Hypoalbuminemia ([2]; 60 mg BID (n = 3), Any grade): 2 (66.7) n (%)
TEAE: Hypoproteinemia ([2]; 60 mg BID (n = 3), Any grade): 2 (66.7) n (%)
TEAE: Leukopenia ([2]; 60 mg BID (n = 3), Any grade): 1 (33.3) n (%)
TEAE: Lymphopenia ([2]; 60 mg BID (n = 3), Any grade): 1 (33.3) n (%)
TEAE: Nausea ([2]; 60 mg BID (n = 3), Any grade): 1 (33.3) n (%)
TEAE: Neutropenia ([2]; 60 mg BID (n = 3), Any grade): 1 (33.3) n (%)
TEAE: Thrombocytopenia ([2]; 60 mg BID (n = 3), Any grade): 2 (66.7) n (%)
TEAE: Urinary white blood cell positivity ([2]; 60 mg BID (n = 3), Any grade): 1 (33.3) n (%)
TEAE: Any TEAEs ([2]; 60 mg BID (n = 3), ≥ Grade 3): 2 (66.7) n (%)
TEAE: Hypertriglyceridemia ([2]; 60 mg BID (n = 3), ≥ Grade 3): 1 (33.3) n (%)
TEAE: Thrombocytopenia ([2]; 60 mg BID (n = 3), ≥ Grade 3): 1 (33.3) n (%)
Dose interruption ([2]; 60 mg BID group): one patient
Dose reduction due to TEAEs ([2]; 60 mg BID group, thrombocytopenia): one patient
TEAE: Abnormal ST segment on electrocardiogram ([2]; 80 mg BID (n = 4), Any grade): 2 (50.0) n (%)
TEAE: Abnormal T-wave on electrocardiogram ([2]; 80 mg BID (n = 4), Any grade): 3 (75.0) n (%)
TEAE: Anemia ([2]; 80 mg BID (n = 4), Any grade): 2 (50.0) n (%)
TEAE: Any TEAEs ([2]; 80 mg BID (n = 4), Any grade): 4 (100) n (%)
TEAE: Diarrhea ([2]; 80 mg BID (n = 4), Any grade): 3 (75.0) n (%)
TEAE: Elevated low-density lipoprotein ([2]; 80 mg BID (n = 4), Any grade): 0 n (%)
TEAE: Elevated α-hydroxybutyrate dehydrogenase ([2]; 80 mg BID (n = 4), Any grade): 1 (25.0) n (%)
TEAE: Fatigue ([2]; 80 mg BID (n = 4), Any grade): 2 (50.0) n (%)
TEAE: Hypercholesterolemia ([2]; 80 mg BID (n = 4), Any grade): 1 (25.0) n (%)
TEAE: Hyperglycemia ([2]; 80 mg BID (n = 4), Any grade): 2 (50.0) n (%)
TEAE: Hypertriglyceridemia ([2]; 80 mg BID (n = 4), Any grade): 3 (75.0) n (%)
TEAE: Hyperuricemia ([2]; 80 mg BID (n = 4), Any grade): 1 (25.0) n (%)
TEAE: Hypoalbuminemia ([2]; 80 mg BID (n = 4), Any grade): 1 (25.0) n (%)
TEAE: Hypoproteinemia ([2]; 80 mg BID (n = 4), Any grade): 2 (50.0) n (%)
TEAE: Leukopenia ([2]; 80 mg BID (n = 4), Any grade): 3 (75.0) n (%)
TEAE: Lymphopenia ([2]; 80 mg BID (n = 4), Any grade): 2 (50.0) n (%)
TEAE: Nausea ([2]; 80 mg BID (n = 4), Any grade): 2 (50.0) n (%)
